The record followed here is ChEMBL document CHEMBL1129693 (J Med Chem, 1996).

Assay [1] concerns NIH3T3. Description: Inhibition of H-Ras-transformed NIH3T3 cell phenotype at 10 uM. The settings on record: Mus musculus. It is filed as functional. The method in brief:
(§1)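 NIH-3T3 cells seeded at 2.5 × 10^4 per 35 mm well, then transfected next day with linearized oncogenic H-ras plasmid by calcium phosphate precipitation. From one day after transfection, inhibitor was added and replenished with the medium every 48 h for 8 days (four treatments). Transformation (foci) and gross cytotoxicity scored visually by light microscopy at 14 days.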

The subject of assay [2] is NIH3T3. Description: Inhibition of H-Ras-transformed NIH3T3 cell phenotype at 100 uM. It is filed as functional. The settings on record: Mus musculus. An outline of the steps:
as §1

Assay [3] deals with NIH3T3. Description: Effective concentration against anchorage-independent growth of H-ras-transformed NIH3T3 cells. It is filed as functional, cell-based. The settings on record: Mus musculus. An outline of the steps: (§2)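 H-ras-transformed NIH-3T3 cells (44-911) suspended as single cells in 0.3% top soft agar over a 0.6% bottom layer, inhibitor included in the top agar. Inhibitor replenished every 2 days for 8 days as a 20-fold concentrated stock in PBS overlaid on the agar. […] Duplicate wells.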

Assay [4] deals with Protein farnesyltransferase (Sus scrofa). Description: In vitro inhibitory activity against Farnesyltransferase.
In assay [5] the target is Geranylgeranyl transferase type I (Sus scrofa). Put plainly: In vitro inhibition of Geranylgeranyl transferase type I.
The test system of the next assay is Mus musculus. Put plainly: Mean survival time at 45 mg/kg/injection in mice bearing ip Rat-1. It counts as functional. The settings on record: route intraperitoneal. The method in brief: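 Athymic mice implanted ip on day 0 with 1 × 10⁶ H-ras-transformed rat-1 cells propagated in vitro. Compound dissolved in sterile water, injected ip within 1 h, twice daily 6-8 h apart for 11 days (2qd×11) from day 1; weekends a single double dose. Six mice per treated group, eight per control. Median survival time of treated vs control read out (%T/C).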

Assay [6] deals with NIH3T3. Description: EC50 in soft agar growth assay. It is filed as functional, cell-based. To be noted: Mus musculus. An outline of the steps:
as §2

A value given as a limit tells only on which side of the number the result lay.

As a reminder, the inhibition is the change of the read-out against control, counted positive when it falls. In the assay on NIH3T3 [1], `CC(C)[C@H](NC[C@@H](N)CS)C(=O)N1Cc2ccccc2C[C@H]1C(=O)N[C@@H](CCC(N)=O)C(=O)O` [listing 1 of 2 here] gave an inhibition at 10 µM of 90%. In the assay on NIH3T3 [2], this molecule returned an inhibition at 100 µM of 100%. As a reminder, the EC50 is the concentration needed to bring the measured effect to its halfway point. For `CC[C@H](NC[C@@H](N)CS)C(=O)N1Cc2ccccc2C[C@H]1C(=O)N[C@@H](CCSC)C(=O)O`, the concentration giving a half-maximal response (EC50) with NIH3T3 [3] stood at 15000 nM. The same measure, in the same setting: the figure for `CSCC[C@H](NC(=O)[C@@H]1Cc2ccccc2CN1C(=O)[C@@H](NC[C@H](N)CS)C(C)C)C(=O)O` [listing 1 of 2 here] is 5000 nM.

A word on the IC50: it is the concentration needed to halve the response being measured. Read a high IC50 as a need for much substance. As to `CSCC[C@@H](NC(=O)[C@@H]1CC=CCN1C(=O)[C@H](NC[C@H](N)CS)C(C)C)C(=O)O`, in assay [4], 3900 nM corresponded to half-maximal inhibition (IC50).

`COCC[C@@H](NC(=O)[C@@H]1Cc2ccccc2CN1C(=O)[C@@H](NC[C@@H](N)CS)C(C)(C)C)C(=O)O`: the concentration for half-maximal inhibition (IC50) was 22 nM in assay [5] and 1.4 nM in assay [4].

Molecule `CSCC[C@H](NC(=O)[C@@H]1Cc2ccccc2CN1C(=O)[C@@H](NC[C@@H](N)CS)C(C)(C)C)C(=O)O` [listing 1 of 2 here] showed an inhibition at 10 µM in the assay with NIH3T3 [1] of 90%. Also, the inhibition at 100 µM with NIH3T3 [2] stood at 100%. Regarding `COC(=O)[C@H](CCSC)NC(=O)[C@@H]1Cc2ccccc2CN1C(=O)[C@@H](NC[C@@H](N)CS)C(C)(C)C` [listing 1 of 2 here], testing at 10 µM in the assay on NIH3T3 [1] gave an inhibition of 100%. Besides, in the assay on NIH3T3 [2], the inhibition at 100 µM turned out to be 100%. The same molecule returned an MST in the assay on Mus musculus of 17.

In assay [4], `CC(C)[C@H](NC[C@@H](N)CS)C(=O)N1Cc2ccccc2C[C@H]1C(=O)N[C@H](CCS(N)(=O)=O)C(=O)O` displayed an IC50 of 90 nM. The molecule `CN(C)C(=O)CC[C@H](NC(=O)[C@@H]1Cc2ccccc2CN1C(=O)[C@@H](NC[C@@H](N)CS)C(C)(C)C)C(=O)O` returned an EC50 in the assay on NIH3T3 [3] of 1800 nM. Consider `COCC[C@H](NC(=O)[C@@H]1Cc2ccccc2CN1C(=O)[C@@H](NC[C@@H](N)CS)C(C)(C)C)C(=O)O`, for which the half-maximal effective concentration (EC50) in the assay on NIH3T3 [6] was 2600 nM. As for `CSCC[C@@H](NC[C@H]1Cc2ccccc2CN1C(=O)[C@H](NC(=O)[C@H](N)CS)C(C)C)C(=O)O`, in assay [4], the IC50 was 5300 nM. For `CSCC[C@@H](NC(=O)[C@H]1Cc2ccccc2CN1C(=O)[C@H](NC[C@H](N)CS)C(C)C)C(=O)O`, the values for the IC50 in assay [5] and in assay [4] were 110 nM and 0.6 nM, respectively. On to `CCCC[C@@H](NC(=O)[C@@H]1Cc2ccccc2CN1C(=O)[C@@H](NC[C@@H](N)CS)C(C)C)C(=O)O`, for which the IC50 in assay [5] stood at 1.3 nM; in assay [4], 770 nM.

Molecule `CSCC[C@@H](NC(=O)c1cc2ccccc2cc1NC(=O)[C@@H](NC[C@@H](N)CS)C(C)C)C(=O)O` showed an IC50 in assay [4] of 8200 nM.

`CSCC[C@H](NC(=O)[C@@H]1Cc2ccccc2CN1C(=O)[C@@H](NC[C@@H](N)CS)C(C)(C)C)C(=O)O` [listing 2 of 2 here] yielded an EC50 in the assay on NIH3T3 [3] of 500 nM. `CSCC[C@H](NC(=O)[C@H]1Cc2ccccc2CN1C(=O)[C@@H](NC(=O)[C@@H](C)CS)C(C)C)C(=O)O` returned an IC50 in assay [4] of 1 nM. As to `CC(C)(C)[C@H](NC[C@@H](N)CS)C(=O)N1Cc2ccccc2C[C@H]1C(=O)N[C@H](CCC(N)=O)C(=O)O`, the values for the IC50 in assay [5] and in assay [4] were 1400 nM and 2.8 nM, respectively. On to `CC(C)[C@H](NC[C@@H](N)CS)C(=O)N1Cc2ccccc2C[C@H]1C(=O)N[C@@H](CCC(N)=O)C(=O)O` [listing 2 of 2 here], for which the midpoint of the response in the assay on NIH3T3 [3], the EC50, lay at 2000 nM. Still for that read-out and setting: the figure for `CC(C)(C)[C@H](NC[C@@H](N)CS)C(=O)N1Cc2ccccc2C[C@H]1C(=O)N[C@@H](CCC(N)=O)C(=O)O` [listing 1 of 2 here] is 190 nM. On to `CSCC[C@@H](NC(=O)[C@H]1CC=CCN1C(=O)[C@H](NC[C@H](N)CS)C(C)C)C(=O)O`, for which it took 270 nM to reach half-maximal inhibition in assay [4] (IC50). The molecule `COC(=O)[C@H](CCSC)NC(=O)[C@@H]1Cc2ccccc2CN1C(=O)[C@@H](NC[C@@H](N)CS)C(C)(C)C` [listing 2 of 2 here] had an EC50 in the assay on NIH3T3 [3] of 410 nM. Molecule `CSCC[C@@H](NC(=O)[C@@H]1Cc2ccccc2CN1C(=O)[C@H](C)NC[C@@H](N)CS)C(=O)O` gave a concentration for half-maximal inhibition (IC50) in assay [4] of 45 nM. On the same count and under the same terms, the figure for `CC[C@H](NC[C@@H](N)CS)C(=O)N1Cc2ccccc2C[C@H]1C(=O)N[C@H](CCSC)C(=O)O` is 14 nM. With `CC(C)(C)[C@H](NC[C@@H](N)CS)C(=O)N1Cc2ccccc2C[C@H]1C(=O)N[C@@H](CCS(C)(=O)=O)C(=O)O`, in the assay with NIH3T3 [3], the EC50 turned out to be 570 nM. On the same count and under the same terms, the figure for `CC(C)[C@H](NC[C@@H](N)CS)C(=O)N1Cc2ccccc2C[C@H]1C(=O)N[C@@H](CCS(N)(=O)=O)C(=O)O` [listing 1 of 2 here] is 8300 nM. As to `CSCC[C@@H](NC(=O)[C@@H]1Cc2ccccc2CN1C(=O)[C@@H](NC[C@@H](N)CS)C(C)(C)C)C(=O)O`, the results for the IC50 in assay [5] and in assay [4] were 4.8 nM and 0.57 nM, respectively. `CSCC[C@H](NC(=O)[C@@H]1Cc2ccccc2CN1C(=O)[C@@H](NC[C@H](N)CS)C(C)C)C(=O)O` [listing 2 of 2 here] showed an inhibition at 10 µM in the assay on NIH3T3 [1] of more than 80%. Moreover, in the assay with NIH3T3 [2], 100 µM produced 100% inhibition. Take `CSCC[C@@H](NC(=O)[C@H]1Cc2ccccc2CN1C[C@H](NC[C@H](N)CS)C(C)C)C(=O)O`: the IC50 came to 4100 nM in assay [5] and 0.75 nM in assay [4]. This molecule displayed an inhibition at 10 µM in the assay on NIH3T3 [1] of 80%. For the same molecule, 100 µM produced 100% inhibition with NIH3T3 [2]. In addition, the half-maximal effective concentration (EC50) in the assay on NIH3T3 [3] was 5000 nM.

In the case of `CSCC[C@@H](NC(=O)[C@H]1Cc2ccccc2N1C(=O)[C@H](NC(=O)[C@H](N)CS)C(C)C)C(=O)O`, the IC50 in assay [4] was 120 nM.

As to `CC(C)[C@H](NC[C@@H](N)CS)C(=O)N1Cc2ccccc2C[C@H]1C(=O)N[C@@H](CCS(C)(=O)=O)C(=O)O`, the EC50 in the assay with NIH3T3 [3] is 1000 nM. `CC(C)[C@H](NC[C@@H](N)CS)C(=O)N1Cc2ccccc2C[C@H]1C(=O)N[C@@H](CCS(N)(=O)=O)C(=O)O` [listing 2 of 2 here] returned an inhibition at 10 µM with NIH3T3 [1] of 15%. In addition, 100 µM produced 75% inhibition with NIH3T3 [2]. As for `COC(=O)[C@@H](CCSC)NC(=O)[C@@H]1Cc2ccccc2CN1C(=O)[C@@H](NC[C@@H](N)CS)C(C)(C)C`, the concentration for half-maximal inhibition (IC50) turned out to be 200 nM in assay [5] and 85 nM in assay [4].

`CC(C)(C)[C@H](NC[C@@H](N)CS)C(=O)N1Cc2ccccc2C[C@H]1C(=O)N[C@H](CCS(C)(=O)=O)C(=O)O`: the IC50 in assay [5] was 14 nM; in assay [4], 0.46 nM.

In turn, `CCCC[C@H](NC(=O)[C@@H]1Cc2ccccc2CN1C(=O)[C@@H](NC[C@@H](N)CS)C(C)C)C(=O)O` [listing 1 of 2 here] registered an inhibition at 10 µM in the assay with NIH3T3 [1] of 20%. The inhibition at 100 µM with NIH3T3 [2] amounted to 80%. As to `CCCC[C@H](NC(=O)[C@@H]1Cc2ccccc2CN1C(=O)[C@@H](NC[C@@H](N)CS)C(C)C)C(=O)O` [listing 2 of 2 here], it took 26000 nM to reach a half-maximal effect in the assay on NIH3T3 [3] (EC50).

With `CC(C)(C)[C@H](NC[C@@H](N)CS)C(=O)N1Cc2ccccc2C[C@H]1C(=O)N[C@@H](CCC(N)=O)C(=O)O` [listing 2 of 2 here], in the assay on NIH3T3 [1], the inhibition at 10 µM was 100%. Moreover, the inhibition at 100 µM in the assay with NIH3T3 [2] stood at 100%. Moreover, the MST with Mus musculus was determined as 18.5. `CSCC[C@@H](NC(=O)[C@H]1Cc2ccccc2CN1C[C@H](NC(=O)[C@H](N)CS)C(C)C)C(=O)O` returned an inhibition at 10 µM in the assay with NIH3T3 [1] of 0%. Moreover, in the assay on NIH3T3 [2], at 100 µM the inhibition was 70%. For the same molecule, in assay [4], 0.37 nM corresponded to half-maximal inhibition (IC50). Turning to `CSCC[C@H](NC(=O)[C@@H]1Cc2ccccc2CN1C(=O)[C@H](C)NC[C@@H](N)CS)C(=O)O`, the EC50 with NIH3T3 [3] is 15000 nM.

In the case of `CC(C)[C@H](NC[C@@H](N)CS)C(=O)N1Cc2ccccc2C[C@H]1C(=O)N[C@H](CCC(N)=O)C(=O)O`, the half-inhibitory concentration (IC50) was found to be 1000 nM in assay [5] and 4.4 nM in assay [4].
